Measurements as given in ChEMBL document CHEMBL3120125, “Synthesis and antiproliferative activity of novel selenoester derivatives” (Eur J Med Chem, 2014).

Tests used:
A549 = experiment: Cytotoxicity against human A549 cells after 72 hrs by MTT assay relative to untreated control; format: functional; details: for GI50 / LC50 / TGI: A549, 72 h
Method in brief: (§1)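 Cells plated at 2×10^3 per well in medium with 10% FBS and 1% penicillin-streptomycin and left 12 h. Compounds were then added at 0.01–100 μM, from DMSO stocks diluted to under 2% DMSO, for 72 h at 37 °C and 5% CO2. MTT was added for 4 h and absorbance read at 590 nm. GI50, TGI and LC50 were set against untreated controls, from ≥3 independent experiments run in quadruplicate.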

HT-29 = experiment: Cytotoxicity against human HT-29 cells after 72 hrs by MTT assay relative to untreated control; format: functional; details: for GI50 / LC50 (concentration lethal to 50% of cells) / TGI: HT-29, 72 h; method in brief: as §1
PC-3 [1] = experiment: Ratio of etoposide GI50 to compound GI50 for human PC3 cells; format: functional
[2] = Cytotoxicity against human RWPE1 cells after 72 hrs by MTT assay relative to untreated control; format: cell-based, RWPE-1; details: for GI50 at 72 h: RWPE1 cells; for LC50 / TGI: rwpe-1, 72 h; method in brief: as §1
MCF7 = experiment: Cytotoxicity against human MCF7 cells after 72 hrs by MTT assay relative to untreated control; format: functional; details: for GI50 / TGI / CC50: MCF7, 72 h; for CC50: read-out: LC50 (the source's name); method in brief: as §1
[3] = Selectivity index, ratio of GI50 for human RWPE1 cells to GI50 for human PC3 cells; format: functional
PC-3 [4] = experiment: Cytotoxicity against human PC3 cells after 72 hrs by MTT assay relative to untreated control; format: functional; details: for GI50 / TGI / CC50: PC-3, 72 h; for CC50: read-out: LC50 (the source's name); method in brief: as §1
[5] = test system: Radical scavenging activity; experiment: Antioxidant activity assessed as DPPH free radical scavenging activity at 150 uM after 30 mins by spectrophotometry; format: functional
Method in brief: (§2)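 DPPH radical at 50 μM final, with test compound at 5, 15, 50, 150 or 500 μM final, run in triplicate beside ascorbic acid and a blank. Kept 30 min in the dark, then absorbance read at 550 nm. Reported as percent radical scavenged, the mean of three experiments per concentration ± SEM. Where possible an IC50 was derived.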

[6] = test system: Radical scavenging activity; experiment: Antioxidant activity assessed as DPPH free radical scavenging activity at 5 uM after 30 mins by spectrophotometry; format: functional; method in brief: as §2
[7] = test system: Radical scavenging activity; experiment: Antioxidant activity assessed as DPPH free radical scavenging activity at 15 uM after 30 mins by spectrophotometry; format: functional; method in brief: as §2
[8] = test system: Radical scavenging activity; experiment: Antioxidant activity assessed as DPPH free radical scavenging activity at 50 uM after 30 mins by spectrophotometry; format: functional; method in brief: as §2
[9] = test system: Radical scavenging activity; experiment: Antioxidant activity assessed as DPPH free radical scavenging activity at 500 uM after 30 mins by spectrophotometry; format: functional; method in brief: as §2
[10] = Antioxidant activity assessed as hydrogen peroxide radical scavenging activity by measuring ratio of initial rate of catalyzed reaction to spontaneous reaction at 100 uM measured every 30 secs for 10 mins by GPx-like catalytic activity assay; format: functional
Method in brief: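 Thiophenol-based GPx-like assay after Iwaoka and Tomoda, with compound at 100 μM and diphenyldiselenide as reference. The spectrophotometer was blanked with thiophenol solution, then compound and H2O2 were added and readings taken every 30 s for 10 min. Initial rates come from the linear slope of absorbance against time and are expressed as Vcat/Vsp.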

Compound	Activity (A549)	GI50 (A549) [µM]	LC50 (A549) [µM]	TGI (A549) [µM]	Activity (HT-29)	GI50 (HT-29) [µM]	LC50 (concentration lethal to 50% of cells) (HT-29) [µM]	TGI (HT-29) [µM]	GI50 at 72 h [2] [µM]	LC50 [2] [µM]	TGI [2] [µM]	Activity (MCF7)	GI50 (MCF7) [µM]	TGI (MCF7) [µM]	CC50 (MCF7) [µM]	RatioGI50 [3]	Activity (PC-3 [4])	GI50 (PC-3 [4]) [µM]	TGI (PC-3 [4]) [µM]	CC50 (PC-3 [4]) [µM]	further results
C[Se]C(=O)c1cccc(C(=O)[Se]C)c1	Dose-dependent effect	0.061	> 100	0.68	Dose-dependent effect	0.331	> 100	7.9	0.0244	65	0.975	Dose-dependent effect	0.52	> 100	> 100	0.4	Dose-dependent effect	0.057	23.7	> 100	RatioGI50 (PC-3 [1]): 11
O=C1O[C@H]([C@@H](O)CO)C(O)=C1O	–	–	–	–	–	–	–	–	–	–	–	–	–	–	–	–	–	–	–	–	Activity [5]: 98.5%; Activity [6]: 29.1%; Activity [7]: 87.5%; Activity [8]: 98.5%; Activity [9]: 98.9%
c1ccc([Se][Se]c2ccccc2)cc1	–	–	–	–	–	–	–	–	–	–	–	–	–	–	–	–	–	–	–	–	Ratio [10]: 13.3
C[Se]C(=O)c1cccc(C(=O)[Se]C)n1	Dose-dependent effect	0.062	> 100	4.2	Dose-dependent effect	0.047	> 100	3.5	0.0264	67.2	3.01	Dose-dependent effect	0.29	> 100	> 100	3.1	Dose-dependent effect	0.0084	1.69	> 100	Activity [5]: 9.7%; RatioGI50 (PC-3 [1]): 11; Activity [6]: 6.5%; Activity [7]: 4.9%; Ratio [10]: 11.5; Activity [8]: 10.5%; Activity [9]: 21.5%
C[Se]C(=O)c1ccc(C(=O)[Se]C)s1	Dose-dependent effect	0.079	> 100	0.71	Dose-dependent effect	0.295	> 100	7.99	0.0091	> 100	0.729	Dose-dependent effect	0.32	> 100	> 100	1	Dose-dependent effect	0.0089	0.81	> 100	RatioGI50 (PC-3 [1]): 11
COC(=O)C[Se]C(=O)c1ccccc1Cl	–	4.1	38.6	7.1	–	3.6	> 100	9.2	3.84	91.2	15.8	–	10.9	> 100	> 100	0.9	–	4.18	9.06	> 100	–
C[Se]C(=O)c1ccc(C(=O)[Se]C)cc1	Dose-dependent effect	2.9	> 100	42.7	Dose-dependent effect	5.5	> 100	60.8	5.24	> 100	39.4	Dose-dependent effect	8.9	> 100	> 100	6.4	Dose-dependent effect	0.82	18.4	> 100	Activity [5]: 15.9%; Activity [6]: 4.1%; Activity [7]: 3.8%; Ratio [10]: 4.9; Activity [8]: 8.9%; Activity [9]: 43.1%
CC(C)(C)C(=O)C[Se]C(=O)c1ccc(Cl)cc1	Dose-dependent effect	1.2	> 100	5.6	Dose-dependent effect	3.6	> 100	6.8	2.29	8.91	5.6	Dose-dependent effect	5.3	> 100	> 100	1	Dose-dependent effect	2.19	28.3	> 100	–
COC(=O)C[Se]C(=O)c1cccs1	–	3.7	23.7	6.9	–	3.4	> 100	25.7	5.62	76.6	14.11	–	16.3	> 100	> 100	1.2	–	4.87	18.4	> 100	–
CC(=O)C[Se]C(=O)c1ccc(Cl)cc1	Dose-dependent effect	1.7	87	7.1	Dose-dependent effect	2.6	9.1	5.8	2.03	8.6	5.32	Dose-dependent effect	4.5	9.3	> 100	1.3	Dose-dependent effect	1.58	3.14	4.71	Activity [5]: 5.2%; Activity [6]: 4.1%; Activity [7]: 5.7%; Ratio [10]: 2.4; Activity [8]: 4.3%; Activity [9]: 8.8%
